The text below walks through data of ChEMBL document CHEMBL4342472, “Investigation of Inactive-State κ Opioid Receptor Homodimerization via Single-Molecule Microscopy Using New Antagonistic Fluorescent Probes” (J Med Chem, 2020).

Activity calls are given as the source filed them. No cut-off for these calls is given here.

The species entered for assay [1] is Homo sapiens. The assay is described as follows: Selectivity ratio of Ki for displacement of [3H]-diprenorphine from recombinant human DOR transiently expressed in HEK293 cell membranes to Ki for displacement of [3H]-diprenorphine from recombinant human KOR transiently expressed in HEK293 cell membranes. The essentials:
(§1)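 Membranes from HEK293T cells transiently transfected with human DOR, KOR or MOR; [3H]diprenorphine final 0.3 nM (DOR, KOR) or 0.2-0.3 nM (MOR) with varying competitor, 60 min at 37 °C in Tris/MgCl2/EDTA buffer pH 7.4. Nonspecific binding with 10 μM naloxone; IC50 by nonlinear regression converted to Ki via Cheng-Prusoff; selectivity as Ki ratio.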
On the technique in general: Displacement assays read how much labelled ligand stays bound in the presence of the test substance.

In assay [2] the target is T1, Kappa-type opioid receptor (Homo sapiens, UniProt P41145). The assay is described as follows: Inverse agonist activity at recombinant human KOR transiently expressed in HEK293T cells co-expressing G-alphaqi assessed as reduction in dynorphin A-stimulated inositol phosphate accumulation measured after 180 mins by HTRF assay. The assay is classed as functional, cell-based. Background: Time-resolved FRET reads energy transfer from a long-lived donor to a nearby acceptor.

For assay [3], the target named is T1, Kappa-type opioid receptor. The assay is described as follows: Displacement of [3H]-diprenorphine from recombinant human KOR transiently expressed in HEK293 cell membranes measured after 60 mins. In outline: as §1
Assay [4] addresses Delta-type opioid receptor (Homo sapiens, UniProt P41143). The assay is described as follows: Displacement of [3H]-diprenorphine from recombinant human DOR transiently expressed in HEK293 cell membranes measured after 60 mins. In outline: as §1
The species named for assay [5] is Homo sapiens. The assay can be described thus: Selectivity ratio of Ki for displacement of [3H]-diprenorphine from recombinant human MOR transiently expressed in HEK293 cell membranes to Ki for displacement of [3H]-diprenorphine from recombinant human KOR transiently expressed in HEK293 cell membranes. In outline: as §1
Assay [6] addresses T1, Kappa-type opioid receptor. The assay can be described thus: Binding affinity to recombinant human KOR transiently expressed in CHOK1 cells measured after 20 mins by TIRF microscopic analysis. The assay is classed as cell-based. The essentials:
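Saturation binding on CHO-K1 cells transiently expressing human KOR (24 h post-transfection): 20 min incubation at 37 °C with each ligand concentration in complete medium, one wash in HEPES buffer pH 7.3, TIRF imaging. Mean whole-cell intensity (>30 cells per concentration), normalized to highest concentration, fitted by nonlinear regression for Kd; three replicates.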

For the next assay, the target named is Mu-type opioid receptor (Homo sapiens, UniProt P35372). The assay can be described thus: Displacement of [3H]-diprenorphine from recombinant human MOR transiently expressed in HEK293 cell membranes measured after 60 mins. In outline:
as §1

Assay [7] deals with T1, Kappa-type opioid receptor. The assay can be described thus: Binding affinity to recombinant human KOR expressed in CHOK1 cells assessed as time of KOR colocalization in cell surface at 10 nM by single molecule microscopic analysis. The assay is classed as cell-based. In outline:
(§2)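 Human KOR transiently expressed in CHO-K1 cells, labelled 4 h post-transfection with Cy5 probe (10 nM) and Cy3 probe (100 nM), rapid wash, TIRF single-molecule imaging at 20 °C in HEPES buffer pH 7.3. Particles tracked automatically; observed co-localization durations deconvolved (Lucy-Richardson) against a CD86-SNAP (SiR-labelled) non-interacting control.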

The target of assay [8] is T1, Kappa-type opioid receptor. The assay is described as follows: Partial agonist activity at EA-tagged beta-arrestin2 fused KOR (unknown origin) stably expressed in HEK293 cells assessed as induction of beta-arrestin2 recruitment measured after 300 mins by chemiluminescence assay. Type of assay: cell-based. In outline:
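PathHunter: HEK-293 cells stably expressing EA-tagged β-arrestin-2, transiently transfected with ProLink-tagged KOR-PK2; plated after 24 h, held a further 24 h at 37 °C. Compounds 1 pM to 10 μM final, 300 min at 37 °C, then detection mix 60 min at room temperature; chemiluminescence normalized to basal and dynorphin A maximum, nonlinear regression.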

Assay [9] concerns the target T1, Kappa-type opioid receptor. The assay can be described thus: Binding affinity to recombinant human KOR transiently expressed in CHOK1 cells at 50 nM measured 20 mins post compound washout by TIRF microscopic analysis relative to control. The assay is classed as cell-based. The essentials: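 CHO-K1 cells transiently expressing human KOR, 24 h post-transfection; incubated 20 min at 37 °C with 50 nM fluorescent ligand in complete medium, then washed on-stage with fresh imaging buffer. TIRF images of the same cell taken every minute over 20 min; cell ROI intensity compared with pre-wash image, bleaching control included; triplicate experiments.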

In assay [10] the target is T1, Kappa-type opioid receptor. The assay can be described thus: Binding affinity to recombinant human KOR expressed in CHOK1 cells assessed as compound-coupled receptor mobility by measuring distribution in super diffusion phase at 100 nM measured after 20 mins by TIRF-SMM based TA-MSD analysis. Type of assay: cell-based. In outline:
(§3)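 Wild-type human KOR transiently transfected into CHO-K1 cells (Lipofectamine 2000); labelled 4 h post-transfection with probe at 100 nM for 20 min, washed in HEPES imaging buffer pH 7.3 and imaged by TIRF at 20 °C. Trajectories from automated particle tracking; time-averaged MSD of individual trajectories fitted to obtain diffusion coefficient and assign motion class.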

The target in assay [11] is T1, Kappa-type opioid receptor. The assay is described as follows: Binding affinity to recombinant human KOR expressed in CHOK1 cells assessed as compound-coupled receptor mobility by measuring distribution in sub-diffusion phase at 100 nM measured after 20 mins by TIRF-SMM based TA-MSD analysis. The assay is classed as cell-based. In outline:
as §3

Assay [12] addresses T1, Kappa-type opioid receptor. The assay is described as follows: Binding affinity to recombinant human KOR expressed in CHOK1 cells assessed as time of KOR colocalization in cell surface at 100 nM by single molecule microscopic analysis. Type of assay: cell-based. In outline:
as §2

The target of assay [13] is T1, Kappa-type opioid receptor. The assay is described as follows: Binding affinity to recombinant human KOR expressed in CHOK1 cells assessed as compound-coupled receptor mobility by measuring distribution in normal diffusion phase at 100 nM measured after 20 mins by TIRF-SMM based TA-MSD analysis. Type of assay: cell-based. The essentials:
as §3

Assay [14] deals with T1, Kappa-type opioid receptor. The assay is described as follows: Binding affinity to recombinant human KOR expressed in CHOK1 cells assessed as compound-coupled receptor mobility by measuring distribution in immobile phase at 100 nM measured after 20 mins by TIRF-SMM based TA-MSD analysis. The assay is classed as cell-based. In outline:
as §3

T1 sequence (P41145 whole entry): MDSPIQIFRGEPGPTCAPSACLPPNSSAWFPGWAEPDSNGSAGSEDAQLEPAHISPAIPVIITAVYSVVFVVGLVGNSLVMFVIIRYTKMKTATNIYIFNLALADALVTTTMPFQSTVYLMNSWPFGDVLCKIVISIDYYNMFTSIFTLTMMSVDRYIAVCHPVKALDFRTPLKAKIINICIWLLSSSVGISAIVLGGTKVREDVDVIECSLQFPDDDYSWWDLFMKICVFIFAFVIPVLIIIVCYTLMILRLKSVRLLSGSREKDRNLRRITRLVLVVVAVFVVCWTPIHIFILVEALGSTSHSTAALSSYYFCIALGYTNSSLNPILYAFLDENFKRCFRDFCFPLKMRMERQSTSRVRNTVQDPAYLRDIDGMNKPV
Chain of Mu-type opioid receptor (P35372 whole entry): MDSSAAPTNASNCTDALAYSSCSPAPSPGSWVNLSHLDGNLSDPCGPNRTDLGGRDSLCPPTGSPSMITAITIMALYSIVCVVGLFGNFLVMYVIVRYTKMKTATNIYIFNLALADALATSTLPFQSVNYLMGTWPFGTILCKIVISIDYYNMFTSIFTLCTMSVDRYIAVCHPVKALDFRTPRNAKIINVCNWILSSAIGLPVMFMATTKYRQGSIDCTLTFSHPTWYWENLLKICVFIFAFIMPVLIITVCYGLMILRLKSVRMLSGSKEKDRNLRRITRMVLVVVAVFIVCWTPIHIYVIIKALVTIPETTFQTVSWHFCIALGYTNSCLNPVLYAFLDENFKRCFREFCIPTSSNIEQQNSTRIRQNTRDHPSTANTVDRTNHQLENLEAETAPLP
Chain of Delta-type opioid receptor (P41143 whole entry): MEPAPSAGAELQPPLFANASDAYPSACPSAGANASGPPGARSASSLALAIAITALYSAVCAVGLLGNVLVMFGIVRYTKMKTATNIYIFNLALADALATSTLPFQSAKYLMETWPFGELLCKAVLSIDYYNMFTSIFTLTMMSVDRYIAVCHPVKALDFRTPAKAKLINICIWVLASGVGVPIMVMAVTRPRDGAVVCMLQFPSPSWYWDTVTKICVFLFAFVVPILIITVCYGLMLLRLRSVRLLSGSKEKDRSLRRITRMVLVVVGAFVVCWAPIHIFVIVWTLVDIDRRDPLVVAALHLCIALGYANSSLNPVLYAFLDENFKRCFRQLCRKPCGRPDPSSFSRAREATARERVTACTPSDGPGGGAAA

As for `CN1/C(=C/C=C/C=C/C2=[N+](CCCCCC(=O)NCCCNC(=N)Nc3ccc4[nH]c5c(c4c3)C[C@@]3(O)[C@H]4Cc6ccc(O)c7c6[C@@]3(CCN4CC3CC3)[C@H]5O7)c3ccc(S(=O)(=O)[O-])cc3C2(C)C)C(C)(C)c2cc(S(=O)(=O)O)ccc21`, the Ratio Ki is 28 in the assay listed under Homo sapiens [1] and 29 in the assay filed under Homo sapiens [5]. Further, the outcome in assay [2] was Active. Moreover, the inhibitory constant (Ki) (commonly the dissociation constant of the complex between target and ligand, obtained from inhibition or displacement) turned out to be 1.4 nM in [3], 39 nM in [4] and 40 nM at Mu-type opioid receptor. In addition, the Kd (commonly the concentration at which binding is half-saturated) in [6] came to 9.5 nM. Also, the TIME in [7] is below 2.78e-05 h. For the same molecule, the outcome in [8] was inactive. In addition, the Activity in [9] is above 90%.

In the case of `CN1/C(=C/C=C/C=C/C2=[N+](CCCCCC(=O)NCC(=O)NCC(=O)NCCCNC(=N)Nc3ccc4[nH]c5c(c4c3)C[C@@]3(O)[C@H]4Cc6ccc(O)c7c6[C@@]3(CCN4CC3CC3)[C@H]5O7)c3ccc(S(=O)(=O)[O-])cc3C2(C)C)C(C)(C)c2cc(S(=O)(=O)O)ccc21`, the Ratio Ki in the assay filed under Homo sapiens [1] came out at 100; in the assay listed under Homo sapiens [5], 91. For the same molecule, the outcome in [2] and in assay [8] was inactive. For the same molecule, the values for the Ki (in assay [3]; in assay [4]; on Mu-type opioid receptor) were 1.1 nM, 106 nM and 100 nM, respectively. Further, the Activity in assay [9] was above 90%.

As to `CN1/C(=C/C=C/C=C/C2=[N+](CCCCCC(=O)NCC(=O)NCC(=O)NCC(=O)NCC(=O)NCCCNC(=N)Nc3ccc4[nH]c5c(c4c3)C[C@@]3(O)[C@H]4Cc6ccc(O)c7c6[C@@]3(CCN4CC3CC3)[C@H]5O7)c3ccc(S(=O)(=O)[O-])cc3C2(C)C)C(C)(C)c2cc(S(=O)(=O)O)ccc21`, the Ratio Ki in the assay filed under Homo sapiens [1] worked out at 107; in the assay listed under Homo sapiens [5], 74. In addition, the outcome in [2] and in assay [8] was inactive. Further, the inhibitory constant (Ki) in assay [3] amounted to 1.8 nM; in assay [4], 193 nM; at Mu-type opioid receptor, 133 nM. Moreover, the Kd in [6] is 4.8 nM. In addition, in assay [9], the Activity is above 90%.

In the case of `CN1/C(=C/C=C/C2=[N+](CCCCCC(=O)NCC(=O)NCC(=O)NCC(=O)NCC(=O)NCCCNC(=N)Nc3ccc4[nH]c5c(c4c3)C[C@@]3(O)[C@H]4Cc6ccc(O)c7c6[C@@]3(CCN4CC3CC3)[C@H]5O7)c3ccc(S(=O)(=O)[O-])cc3C2(C)C)C(C)(C)c2cc(S(=O)(=O)O)ccc21`, the figures for the Ratio Ki in the assay listed under Homo sapiens [1] and in the assay filed under Homo sapiens [5] were 88 and 34, respectively. For the same molecule, the result in assay [2] and in assay [8] was inactive. Besides, the figures for the Ki (in assay [3]; in assay [4]; at Mu-type opioid receptor) were 3.2 nM, 280 nM and 110 nM, respectively.

`CN1/C(=C/C=C/C2=[N+](CCCCCC(=O)NCCCNC(=N)Nc3ccc4[nH]c5c(c4c3)C[C@@]3(O)[C@H]4Cc6ccc(O)c7c6[C@@]3(CCN4CC3CC3)[C@H]5O7)c3ccc(S(=O)(=O)[O-])cc3C2(C)C)C(C)(C)c2cc(S(=O)(=O)O)ccc21`: the Ratio Ki in the assay listed under Homo sapiens [1] turned out to be 4; in the assay filed under Homo sapiens [5], 44. In assay [2], the outcome was Active. Further, the values for the Ki (in assay [3]; in [4]; at Mu-type opioid receptor) were 8.6 nM, 31 nM and 380 nM, respectively. Further, the Activity is 8% in assay [10], 25% in assay [11], 51% in [13] and 16% in assay [14]. Further, the Kd in [6] came out at 18.8 nM. For the same molecule, in [12], the TIME was below 2.78e-05 h. Also, the result in [8] was inactive.
